Consider 17 compounds from PubChem BioAssay AID504509 (Southern Research Specialized Biocontainment Screening …, 2011).

The source made the active and inactive calls.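 How the source made its calls: active means cell viability under 70% at any tested concentration, a measure not printed in our tables; inactive means the rest.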 Bounds are passed on as bounds.

The test system of the test is HEp-2 viability, luminescence, cytotoxicity counter-screen. The test can be described thus: HEp-2 cell cytotoxicity, dose response, cytotoxicity control for RSV inhibitor project, HEp-2 cells, synthesized compounds, set 6 (AID 504509). An outline of the steps:
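Test system: HEp-2 cells without virus / Quantity: 10,595 cells/well / Medium: DMEM/F12 / Compound: eight 1:2 dilutions, 0.39–50 µM, 0.5% DMSO / Timing: 6 d at 37 °C / Measured by: ATP luminescence (CellTiter-Glo) / Measure: CC50 from % viability versus untreated-cell median / Replication: triplicate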

In the case of `O=C(O)C1CC=CCC1C(=O)Nc1ccc(S(=O)(=O)N2CCCc3ccccc32)cc1` (configuration not stated), the CC50 is 33 µM.
For the compound `Cc1ccc(C(F)(F)F)cc1NC(=O)[C@@H]1CCCN1S(=O)(=O)c1cccc2cccnc12`, the CC50 was 6.92 µM.
For `COCCCNC(=O)c1ccc(Cn2c(=O)c3ccccc3n(Cc3ccccc3)c2=O)cc1` the value was > 50 µM (inactive); for `Cc1ccc(C(C)C)cc1NC(=O)[C@@H]1CCCN1S(=O)(=O)c1cccc2cccnc12`, 8.26 µM.
`Cc1ccc(C)c(NC(=O)[C@@H]2CCCN2S(=O)(=O)c2cccc3cccnc23)c1`: the CC50 was 50.4 µM.
In the case of `Cc1ccc(Cl)cc1NC(=O)[C@@H]1CCCN1S(=O)(=O)c1cccc2cccnc12`, the CC50 was 9.59 µM.
In the case of `Cc1ccc(C(C)(C)C)cc1NC(=O)[C@@H]1CCCN1S(=O)(=O)c1cccc2cccnc12`, the CC50 was 7.18 µM.
The result for `COCCNC(=O)c1ccc(Cn2c(=O)c3ccccc3n(Cc3ccc(C)cc3)c2=O)cc1` reads > 50 µM (inactive); that for `COc1ccccc1CNC(=O)[C@@H]1CCCN1S(=O)(=O)c1cccc2cccnc12`, > 50 µM (inactive).
For `COc1ccccc1NCC(=O)Nc1cc(S(=O)(=O)N2CCOCC2)ccc1N1CCOCC1`, the CC50 was > 50 µM (inactive).
For the compound `COc1ccccc1CNC(=O)C1CCN(S(=O)(=O)c2ccccc2)CC1`, the CC50 is > 50 µM (inactive).
In the case of `Cc1ccc(Cl)c(NC(=O)[C@@H]2CCCN2S(=O)(=O)c2cccc3cccnc23)c1`, the CC50 is 9.83 µM.
`COc1ccccc1CNC(=O)C1CCN(S(=O)(=O)c2cccc3cccnc23)CC1`: the CC50 was > 50 µM (inactive).
On to `COc1ccccc1CNC(=O)C1CCN(S(=O)(=O)c2cccc3nonc23)CC1`, for which the CC50 is > 50 µM (inactive).
Consider `Cc1cccc(C)c1NC(=O)[C@@H]1CCCN1S(=O)(=O)c1cccc2cccnc12`, for which the CC50 is > 50 µM (inactive).
As to `COc1cccc(CNC(=O)C2CCN(S(=O)(=O)c3cccc4nonc34)CC2)c1`, the CC50 is > 50 µM (inactive).
Turning to `COc1ccccc1CNC(=O)C1CCN(Cc2cccc3nonc23)CC1`, the CC50 was > 50 µM (inactive).
